Measured values gathered from unrelated publications.
Protocols differ between the studies behind these lines.
Effect on: cell growth or viability

SMILES | cell line | assay | conditions | IC50
CC(=O)OCCOC(=O)[C@]1(C)CC[C@]2(C)CC[C@]3(C)C4=CC=C5C(=CC(=O)C(O)=C5C)[C@]4(C)CC[C@@]3(C)[C@@H]2C1 | MGC-803 | MTT | 48 h | 410 nM
CC(=O)O[C@@]12CO[C@@H]1C[C@H](O)[C@@]1(C)C(=O)[C@H](O)C3=C(C)[C@@H](OC(=O)[C@H](O)[C@@H](NC(=O)OC(C)(C)C)c4ccccc4)C[C@@](O)([C@@H](OC(=O)c4ccccc4)[C@H]21)C3(C)C | 143B | resazurin | 72 h | 2.9 nM
OCc1ccc2c(c1C#Cc1ccc(O)cc1)C(c1ccc(O)cc1)(c1ccc(O)cc1)c1cc(O)ccc1-2 | MGC-803 | MTT | 48 h | > 50000 nM
N[C@@H](CC(=O)N1CCN(C(c2ccc(F)cc2)c2ccc(F)cc2)CC1)C(=O)N1Cc2ccccc2C1 | Kasumi 1 | ATP luminescence | 48 h | 40800 nM
O=C(c1ccc(OCCN2CCCCC2)cc1)c1c(-c2ccc(O)cc2)sc2cc(O)ccc12 | COS-7 | ATP luminescence | – | 20100 nM
CC1(C)CC[C@]2(C(=O)O)CC[C@]3(C)C(=CC[C@@H]4[C@@]5(C)CC[C@H](O)C(C)(C)[C@@H]5CC[C@]43C)[C@@H]2C1 | ECa-109 | MTT | 48 h | 78200 nM
O=C(O)c1cc(O)c(O)c(O)c1 | PC-12 | MTT | – | > 100000 nM
CC(C)n1c(/C=C/C(O)CC(O)CC(=O)O)c(-c2ccc(F)cc2)c2ccccc21 (stereo not drawn) | SW480 | SRB | 72 h | 4.24 µg/mL
CC1=C(O)C(=O)C=C2C1=CC=C1[C@@]2(C)CC[C@@]2(C)[C@@H]3C[C@](C)(C(=O)OCCCCCCO)CC[C@]3(C)CC[C@]12C | MGC-803 | MTT | 48 h | 390 nM
CC(=O)O[C@@]12CO[C@@H]1C[C@H](O)[C@@]1(C)C(=O)[C@H](O)C3=C(C)[C@@H](OC(=O)[C@H](O)[C@@H](NC(=O)OC(C)(C)C)c4ccccc4)C[C@@](O)([C@@H](OC(=O)c4ccccc4)[C@H]21)C3(C)C | PC-12 | MTT | – | 280 µg/mL
CC(C)[C@H](N)C(=O)N1CCC[C@H]1B(O)O | Kasumi 1 | ATP luminescence | 48 h | > 60000 nM
CC1=C(O)C(=O)C=C2C1=CC=C1[C@@]2(C)CC[C@@]2(C)[C@@H]3C[C@](C)(C(=O)OCCCCCCCO)CC[C@]3(C)CC[C@]12C | MGC-803 | MTT | 48 h | 400 nM
CCOC(=O)c1[nH]c(Br)c(-c2ccc(SC)cc2)c1Br | MDA-MB-435 | SRB | – | 626 nM
Cc1nnc(C(=O)NC(C)(C)c2nc(C(=O)NCc3ccc(F)cc3)c(O)c(=O)n2C)o1 | COS-7 | ATP luminescence | – | 36400 nM
Cc1cccc(Nc2ccccc2C(=O)O)c1C | mouse Peritoneal macrophage | crystal violet | 72 h | > 200000 nM
CC1=C(O)C(=O)C=C2C1=CC=C1[C@@]2(C)CC[C@@]2(C)[C@@H]3C[C@](C)(C(=O)OCCO)CC[C@]3(C)CC[C@]12C | MGC-803 | MTT | 48 h | 370 nM
O=C(Nc1ccc(Cl)cc1)c1ccc([N+](=O)[O-])o1 | NCI-H2030 | resazurin | 96 h | 1120 nM
CC1=C(O)C(=O)C=C2C1=CC=C1[C@@]2(C)CC[C@@]2(C)[C@@H]3C[C@](C)(C(=O)OCCCn4ccc5ccccc54)CC[C@]3(C)CC[C@]12C | MGC-803 | MTT | 48 h | 1090 nM
COc1cc(Nc2nccc(-c3cnn4nc(OC)ccc34)n2)cc(C(F)(F)F)c1 | NCI-N87 | ATP luminescence | – | 640 nM
COCCCOC(=O)[C@]1(C)CC[C@]2(C)CC[C@]3(C)C4=CC=C5C(=CC(=O)C(O)=C5C)[C@]4(C)CC[C@@]3(C)[C@@H]2C1 | MGC-803 | MTT | 48 h | 400 nM
O=c1[nH]c(=O)n([C@H]2C[C@H](O)[C@@H](CO)O2)cc1F | FM3A/0 | MTT | 72 h | 3.2 nM
